According to paper PMC7591136 (ACS biomaterials science & engineering, 2019):
In brackets after ≈: the same amount, converted by molar mass.

Legend:
[1] = cited from earlier work
[2] = Partition coefficients, 1-octanol / PBS pH 7.4, shake flask; type: physicochemical; conditions: 1-octanol / PBS pH 7.4, 20 °C
Summary of the method: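 Shake-flask (OECD) partitioning between 1-octanol and PBS pH 7.4 at 20 °C, run in triplicate with three different organic:aqueous volume ratios. Analyte was kept below 2.0 mM in each phase. Phases were separated by centrifugation and quantified by C-18 reverse-phase HPLC (35 °C, UV 300 nm) against 8-point standard curves (0.005–1.000 mg/mL). For the ionizable parent drug, the value is a distribution coefficient.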

HIV-1 BaL = type: cell-based; conditions: Human immunodeficiency virus 1, BAL, TZM-bl, 48 h
[3] = pKa determination by UV–vis titration; type: physicochemical; conditions: neutral pH

Compound	reported aqueous solubility [1] [µg/mL]	apparent POW (distribution coefficient) [2]	IC50 (HIV-1 BaL) [nM]	ionized fraction [3] [%]	aqueous solubility ([1]; neutral form) [µg/mL]
O=C1Nc2ccc(Cl)cc2[C@@](C#CC2CC2)(C(F)(F)F)O1 [efavirenz]	< 10				
Cc1cccc(C)c1OCC(=O)N[C@@H](Cc1ccccc1)[C@@H](O)C[C@H](Cc1ccccc1)NC(=O)[C@H](C(C)C)N1CCCNC1=O [liponavir]	< 10				
Cc1nnc(C(=O)NC(C)(C)c2nc(C(=O)NCc3ccc(F)cc3)c(O)c(=O)n2C)o1 [RAL, raltegravir]		2.0	4.5 ± 0.5	> 85	1300 (≈ 2930 µM)
Cc1cc(C)c(Nc2ccnc(Nc3ccc(C#N)cc3)n2)c(C)c1 [dapivirine]	< 10				
